Experimental data: ChEMBL document CHEMBL1123901, “Inhibition of delayed hypersensitivity reactions by cinnamyl 1-thioglycosides” (J Med Chem, 1987)

Tests used:
Format in all cases: functional
[1] = system: Mus musculus; test: Compound was administered orally to mice before increase in foot-pad thickness at a dose of 2.5 mg/kg; conditions: route oral
How it was run: (§1)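 DTH in A/J female mice (20-23 g): cyclophosphamide 200 mg/kg sc, then iv sensitization with 10^8 washed SRBC 3 days later. On day 6 after sensitization, one hind footpad challenged with 10^8 SRBC in 20 μL, the other given saline. Dosing ip or po to overnight-fasted mice 20 min before challenge. Swelling read at 24 and 48 h as antigen minus saline footpad (mm × 10), by constant-pressure caliper.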

[2] = system: Mus musculus; test: Percent reduction in mice after oral administration 2.5 mg/kg; how it was run: as §1
[3] = species: Cavia porcellus; test: Effect on guinea pig T cell proliferation was ested by measuring the incorporation of (+/)-[3H]thymidine uptake at the concentration of 100 uM
How it was run: (§2)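 Strain 2 female guinea pigs were immunized with 100 μg OVA in CFA split over the footpads. At day 14 they received mineral oil ip, and the exudate was collected 4 days later. T cells were enriched on nylon wool. 2×10^5 cells per well were cultured with 10% irradiated (2100 rads) exudate cells, OVA (10 μg/mL) and compound, for 72 h at 37 °C in 5% CO2. [3H]thymidine (1 μCi) was added 18-24 h before harvest. Triplicate wells; mean Δcpm ± SD.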

[4] = species: Cavia porcellus; test: Effect on guinea pig T cell proliferation was tested by measuring the incorporation of [3H]-thymidine uptake at the concentration of 0 uM; how it was run: as §2
[5] = species: Cavia porcellus; test: Inhibitory activity against [3H]thymidine uptake by cinnamyl 1-thioglycosides in guinea pig T cell proliferation; conditions: Cavia porcellus, T-cell, 72 h; how it was run: as §2
[6] = species: Cavia porcellus; test: Effect on guinea pig T cell proliferation was tested by measuring the incorporation of [3H]thymidine uptake at the concentration of 10 uM; how it was run: as §2
[7] = species: Cavia porcellus; test: Effect on guinea pig T cell proliferation was tested by measuring the incorporation of [3H]thymidine uptake at the concentration of 1000 uM; how it was run: as §2
[8] = species: Cavia porcellus; test: Effect on guinea pig T cell proliferation was tested by measuring the incorporation of [3H]thymidine uptake at the concentration of 500 uM; how it was run: as §2
[9] = species: Cavia porcellus; test: Effect on guinea pig T cell proliferation was tested by measuring the incorporation of [3H]thymidine uptake at the concentration of 750 uM; how it was run: as §2
[10] = species: Cavia porcellus; test: Effect on guinea pig T cell proliferation was tested by measuring the incorporation of [3H]thymidine uptake at the concentration of 250 uM; how it was run: as §2
[11] = species: Cavia porcellus; test: [3H]-Thymidine uptake was determined by liquid scintillation spectroscopy in ovalbumin (OVA) pulsed compound 2 treated Macrophages
How it was run: (§3)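 Guinea pig PELs and irradiated (2100 rads) exudate macrophages were each preincubated with compound (1 mM or 500 μM, depending on agent) for 18 h at 37 °C, then washed. Macrophages were pulsed with OVA 100 μg/mL for 1 h at 37 °C and washed. Cells were viability-adjusted by trypan blue and mixed, with or without OVA 10 μg/mL. Culture ran 72 h at 37 °C with [3H]thymidine read by scintillation, as mean Δcpm × 10^-3.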

[12] = species: Cavia porcellus; test: [3H]thymidine uptake was determined by liquid scintillation spectroscopy in ovalbumin pulsed Macrophages
How it was run: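 Pretreatment protocol. Strain 2 female guinea pigs immunized with OVA in CFA (100 μg OVA; 0.1 mL/foot); mineral oil given ip at day 14, peritoneal exudate collected 4 days later. Nylon-wool-enriched T cells (PELs) and irradiated (2100 rads) exudate macrophages each incubated with sugar derivative 18 h at 37 °C, then washed. Macrophages pulsed with OVA 100 μg/mL for 1 h at 37 °C and washed. Viability adjusted by trypan blue; populations mixed and cultured 72 h at 37 °C. [3H]thymidine (1 μCi) added 18-24 h before harvest; read by liquid scintillation as mean Δcpm ×10^-3.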

[13] = species: Cavia porcellus; test: Inhibitory activity against [3H]thymidine uptake by cinnamyl 1-thioglycosides using guinea pig T cell proliferation assay
[14] = species: Cavia porcellus; test: Effect on guinea pig T cell proliferation was tested by measuring the incorporation of [3H]-thymidine uptake at the concentration of 100 uM; how it was run: as §2
[15] = species: Cavia porcellus; test: [3H]thymidine uptake was determined by liquid scintillation spectroscopy in 2 pretreated OVA pulsed Macrophages plus OVA (10 ug/mL) pretreated with 500 uM 2 at 37 degree C for 18 h; how it was run: as §3
[16] = species: Cavia porcellus; test: [3H]thymidine uptake was determined by liquid scintillation spectroscopy in 3 treated Macrophages plus OVA (10 ug/mL); how it was run: as §3
[17] = species: Cavia porcellus; test: [3H]thymidine uptake was determined by liquid scintillation spectroscopy in Macrophages; how it was run: as §3
[18] = species: Cavia porcellus; test: [3H]thymidine uptake was determined by liquid scintillation spectroscopy in Macrophages pretreated with 500 uM 2 at 37 degree C for 18 h; how it was run: as §3
[19] = species: Cavia porcellus; test: [3H]thymidine uptake was determined by liquid scintillation spectroscopy in OVA pulsed Macrophages pretreated with 500 uM 2 at 37 degree C for 18 h; how it was run: as §3
[20] = species: Cavia porcellus; test: [3H]-Thymidine uptake was determined by liquid scintillation spectroscopy in OVA pulsed compound 2 pretreated Macrophages pretreated with 500 uM 2 at 37 degree C for 18 h; how it was run: as §3
[21] = species: Cavia porcellus; test: [3H]-Thymidine uptake was determined by liquid scintillation spectroscopy in compound 2 pretreated Macrophages plus OVA (ug/mL) pretreated with 500 uM 2 at 37 degree C for 18 h; how it was run: as §3
[22] = species: Cavia porcellus; test: [3H]thymidine uptake was determined by liquid scintillation spectroscopy in compound 2 treated Macrophages; how it was run: as §3
[23] = species: Cavia porcellus; test: [3H]thymidine uptake was determined by liquid scintillation spectroscopy in compound 2 treated Macrophages pretreated with 500 uM 2 at 37 degree C for 18 h; how it was run: as §3
[24] = system: Mus musculus; test: Compound was administered intraperitoneally to mice before increase in foot-pad thickness at a dose of 10 mg/kg; conditions: route intraperitoneal; how it was run: as §1
[25] = system: Mus musculus; test: Compound was administered intraperitoneally to mice before increase in foot-pad thickness at a dose of 3 mg/kg; conditions: route intraperitoneal; how it was run: as §1
[26] = system: Mus musculus; test: Compound was administered orally to mice before increase in foot-pad thickness at a dose of 10 mg/kg; conditions: route oral; how it was run: as §1
[27] = system: Mus musculus; test: Compound was administered orally to mice before increase in foot-pad thickness at a dose of 3 mg/kg; conditions: route oral; how it was run: as §1
[28] = system: Mus musculus; test: Compound was administered orally to mice before increase in foot-pad thickness at a dose of 30 mg/kg; conditions: route oral; how it was run: as §1
[29] = system: Mus musculus; test: Percent reduction in mice after oral administration 10 mg/kg; how it was run: as §1
[30] = system: Mus musculus; test: Percent reduction in mice after intraperitoneal administration 3 mg/kg; how it was run: as §1
[31] = system: Mus musculus; test: Percent reduction in mice after intraperitoneal administration of 30 mg/kg; how it was run: as §1
[32] = system: Mus musculus; test: Percent reduction in mice after oral administration 3 mg/kg; how it was run: as §1
[33] = system: Mus musculus; test: Percent reduction in mice after oral administration of 30 mg/kg; how it was run: as §1
[34] = system: Mus musculus; test: Percent reduction in mice after intraperitoneal administration 10 mg/kg; how it was run: as §1
[35] = species: Cavia porcellus; test: [3H]thymidine uptake was determined by liquid scintillation spectroscopy in compound 2 pretreated OVA pulsed Macrophages plus OVA (10 ug/mL); how it was run: as §3
[36] = system: Mus musculus; test: Compound was administered intraperitoneally to mice before increase in foot-pad thickness at a dose of 30 mg/kg; conditions: route intraperitoneal; how it was run: as §1

SMILES: C[C@@H]1C[C@H]2[C@@H]3CCC4=CC(=O)C=C[C@]4(C)[C@@]3(F)[C@@H](O)C[C@]2(C)[C@@]1(O)C(=O)CO [DEXAMETHASONE]
- Activity [1]: 0.3 mm x10
- Reduction [2]: 68%

SMILES: [N-]=[N+]=NCC1OC(SC/C=C/c2ccccc2)C(O)C(O)C1O (configuration not stated)
- Activity [3]: 21.1 Δcpm x10e-3
- Activity [4]: 33.5 Δcpm x10e-3
- IC50 [5]: 240 µM
- Activity [6]: 21 Δcpm x10e-3
- Activity [7]: 0.06 Δcpm x10e-3
- Activity [8]: 2.26 Δcpm x10e-3
- Activity [9]: 0 Δcpm x 10^-3
- Activity [10]: 14.3 Δcpm x10e-3

SMILES: OCC1OC(SC/C=C/c2ccccc2)C(O)C(O)C1O (stereo in doubt; 2)
- Delta cpm x10e-3 [11]: 27.8
- Delta cpm x10e-3 [12]: 41.36
- Activity [4]: 82.4 Δcpm x10e-3
- IC50 [13]: 198 µM
- Activity [6]: 95.9 Δcpm x10e-3
- Activity [14]: 63.6 Δcpm x10e-3
- Activity [7]: 0.18 Δcpm x10e-3
- Activity [8]: 0.04 Δcpm x10e-3
- Activity [9]: 0 Δcpm x 10^-3
- Delta cpm x10e-3 [15]: 12.06
- Delta cpm x10e-3 [16]: 14.5
- Delta cpm x10e-3 [17]: 1.31
- Delta cpm x10e-3 [18]: 1.16
- Delta cpm x10e-3 [19]: 30.35
- Delta cpm x10e-3 [20]: 14.2
- Delta cpm x10e-3 [21]: 8.7
- Delta cpm x10e-3 [22]: 1.89
- Delta cpm x10e-3 [23]: 1.07
- Activity [24]: 2.46 mm x10
- Activity [25]: 7.3 mm x10
- Activity [26]: 0.82 mm x10
- Activity [27]: 0.85 mm x10
- Activity [28]: 0.82 mm x10
- Reduction [29]: 30%
- Reduction [30]: 0%
- Reduction [31]: 63%
- Reduction [32]: 27%
- Reduction [33]: 30%
- Reduction [34]: 56%
- Delta cpm x10e-3 [35]: 18.94
- Activity [10]: 17.6 Δcpm x10e-3
- Activity [36]: 2.07 mm x10
